Measurements published in ChEMBL document CHEMBL1131156, “Studies on selectin blockers. 7. Structure-activity relationships of sialyl Lewis X mimetics based on modified Ser-Glu dipeptides” (J Med Chem, 1998).

Tests used:
P-selectin [1] = target: T1, P-selectin (Homo sapiens, UniProt P16109); test: Inhibition of Selectin P binding
T1 sequence (P16109 whole entry): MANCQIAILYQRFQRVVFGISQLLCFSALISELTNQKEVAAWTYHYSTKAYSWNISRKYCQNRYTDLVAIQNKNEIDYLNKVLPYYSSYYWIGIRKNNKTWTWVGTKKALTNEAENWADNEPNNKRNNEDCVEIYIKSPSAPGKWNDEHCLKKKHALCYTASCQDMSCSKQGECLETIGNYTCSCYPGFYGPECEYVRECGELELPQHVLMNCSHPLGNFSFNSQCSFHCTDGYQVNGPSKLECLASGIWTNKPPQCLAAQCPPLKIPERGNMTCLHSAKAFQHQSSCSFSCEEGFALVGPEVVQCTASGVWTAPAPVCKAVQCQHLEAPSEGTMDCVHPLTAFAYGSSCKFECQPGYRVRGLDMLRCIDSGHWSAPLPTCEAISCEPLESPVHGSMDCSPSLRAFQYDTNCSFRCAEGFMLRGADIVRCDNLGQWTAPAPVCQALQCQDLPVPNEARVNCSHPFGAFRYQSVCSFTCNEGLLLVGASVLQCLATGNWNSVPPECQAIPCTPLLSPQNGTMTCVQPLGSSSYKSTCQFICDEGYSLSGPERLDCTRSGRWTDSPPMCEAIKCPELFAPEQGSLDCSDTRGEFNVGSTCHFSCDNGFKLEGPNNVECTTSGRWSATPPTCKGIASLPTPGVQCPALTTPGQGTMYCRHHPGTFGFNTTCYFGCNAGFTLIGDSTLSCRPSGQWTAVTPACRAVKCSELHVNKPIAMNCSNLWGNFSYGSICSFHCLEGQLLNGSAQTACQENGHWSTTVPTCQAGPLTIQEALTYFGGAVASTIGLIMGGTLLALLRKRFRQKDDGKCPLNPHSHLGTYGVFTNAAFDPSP
Summary of the method: (§1)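 Wells coated with sLeX pentasaccharide ceramide analogue (100 pmol/well, dried from 1:1 methanol/water), blocked with 5% BSA-1 mM CaCl2/50 mM imidazole (pH 7.2) 1 h RT. Selectin-Ig fusion was precomplexed 30 min RT with biotinylated goat F(ab')2 anti-human IgG/streptavidin-alkaline phosphatase. Compounds (DMSO stock 10 mM; […]) were incubated with complex 30 min RT, then in wells 45 min at 37 °C. Detection used p-nitrophenyl phosphate in diethanolamine, pH 9.8.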

L-selectin = target: T2, L-selectin (Homo sapiens, UniProt P14151); test: Inhibition of Selectin L binding; summary of the method: as §1
T2 sequence (P14151 whole entry): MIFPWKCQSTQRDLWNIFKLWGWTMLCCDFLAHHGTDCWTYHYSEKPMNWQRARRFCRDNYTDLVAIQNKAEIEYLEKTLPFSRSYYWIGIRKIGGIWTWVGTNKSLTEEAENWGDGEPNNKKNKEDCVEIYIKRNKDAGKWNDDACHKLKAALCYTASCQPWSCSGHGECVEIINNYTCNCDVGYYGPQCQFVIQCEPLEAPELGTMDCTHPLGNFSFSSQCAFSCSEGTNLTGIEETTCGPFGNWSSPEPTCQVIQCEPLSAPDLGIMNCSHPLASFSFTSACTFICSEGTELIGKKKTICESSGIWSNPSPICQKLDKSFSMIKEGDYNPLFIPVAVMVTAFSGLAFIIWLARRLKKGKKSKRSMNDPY

E-selectin = target: T3, E-selectin (Homo sapiens, UniProt P16581); test: Displacement of sialyl Lewis X (sLex) from selectin E
T3 sequence (P16581 whole entry): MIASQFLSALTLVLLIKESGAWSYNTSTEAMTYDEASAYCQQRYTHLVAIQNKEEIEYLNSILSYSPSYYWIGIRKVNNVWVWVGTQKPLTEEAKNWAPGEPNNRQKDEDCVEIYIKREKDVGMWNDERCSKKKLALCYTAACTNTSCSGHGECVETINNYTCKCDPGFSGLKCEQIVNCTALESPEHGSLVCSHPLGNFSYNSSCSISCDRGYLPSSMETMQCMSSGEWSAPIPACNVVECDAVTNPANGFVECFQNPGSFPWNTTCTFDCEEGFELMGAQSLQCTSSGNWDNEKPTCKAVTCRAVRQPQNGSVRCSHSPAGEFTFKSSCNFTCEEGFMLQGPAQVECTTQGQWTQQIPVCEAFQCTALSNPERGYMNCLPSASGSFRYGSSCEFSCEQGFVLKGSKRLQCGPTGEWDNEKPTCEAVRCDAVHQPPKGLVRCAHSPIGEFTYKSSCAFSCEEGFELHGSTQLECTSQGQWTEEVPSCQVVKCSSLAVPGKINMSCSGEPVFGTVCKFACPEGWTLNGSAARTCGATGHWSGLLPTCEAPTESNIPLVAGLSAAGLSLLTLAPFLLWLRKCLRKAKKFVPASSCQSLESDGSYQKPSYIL

P-selectin [2] = target: T1, P-selectin; test: The compound was tested for the concentration to inhibit 50% of Selectin P by blocking its activity; range is 250-500

SMILES | IC50 (P-selectin [1]) [µM] | IC50 (L-selectin) [µM] | IC50 (E-selectin) [µM] | IC50 (P-selectin [2]) [µM]
CC(=O)N[C@H]1[C@H]([C@H](O)[C@H](O)CO)O[C@@](O[C@H]2[C@@H](O)[C@@H](CO)O[C@@H](O[C@@H]([C@H](O[C@@H]3O[C@@H](C)[C@@H](O)[C@@H](O)[C@@H]3O)[C@H](C=O)NC(C)=O)[C@H](O)CO)[C@@H]2O)(C(=O)O)C[C@@H]1O [SIALYL LEWIS X] | > 1000 | > 1000 | – | –
CCCCCCCCCCCCCCCC(=O)N[C@H](COC1OC(C)C(O)C(O)C1O)C(=O)NC(CCC(=O)O)C(=O)NC (stereo partly specified) | – | 200 | > 500 | 250
CCCCCCCCCCCCCCC(CCCCCCCCCCCCCC)C(=O)N[C@H](CO[C@H]1O[C@H](CO)[C@@H](O)[C@@H](O)[C@@H]1O)C(=O)N[C@@H](CCC(=O)O)C(=O)NC | 0.45 | 4 | 3.5 | –
CCCCCCCCCCCC(CCCCCCCCCCC)C(=O)N[C@H](COC1OC(C)C(O)C(O)C1O)C(=O)NC(CCC(=O)O)C(=O)NC (stereo partly specified) | 15 | 12 | 160 | –
CCCCCCCCCCCCCCC(CCCCCCCCCCCCCC)C(=O)N[C@@H](CO[C@H]1O[C@H](CO)[C@@H](O)[C@@H](O)[C@@H]1O)C(=O)N[C@H](CCC(=O)O)C(=O)NC (stereo in doubt; 5b) | 0.42 | 3.1 | 16 | –
CCCCCCCCCCCCCCC(CCCCCCCCCCCCCC)C(=O)N[C@@H](CO[C@H]1O[C@@H](C)[C@@H](O)[C@H](O)[C@@H]1O)C(=O)N[C@@H](CCC(=O)O)C(=O)NC | 0.6 | 1.8 | > 1000 | –
CCCCCCCCCCCCCCC(CCCCCCCCCCCCCC)C(=O)N[C@H](CO[C@H]1O[C@@H](C)[C@@H](O)[C@H](O)[C@@H]1O)C(=O)N[C@H](CCC(=O)O)C(=O)NC | 0.3 | 0.7 | > 1000 | –
CCCCCCCCCCCCCCC(CCCCCCCCCCCCCC)C(=O)N[C@H](COC1OC(C)C(O)C(O)C1O)C(=O)N[C@@H](CCC(=O)OC)C(=O)NC (stereo partly specified) | 37 | > 500 | > 500 | –
CCCCCCCCCCCCCCC(CCCCCCCCCCCCCC)C(=O)N[C@H](CO[C@H]1O[C@@H](C)[C@@H](O)[C@H](O)[C@@H]1O)C(=O)N[C@@H](CCC(=O)O)C(=O)NC | 0.3 | 1.6 | > 100 | –
CCCCCCCCCCCCCCC(CCCCCCCCCCCCCC)C(=O)N[C@H](COC1OC(C)C(O)C(O)C1O)C(=O)NC(CC(=O)O)C(=O)NC (stereo partly specified) | 3.6 | 3.8 | > 500 | –
CCCCCCCCCCCCCCC(CCCCCCCCCCCCCC)C(=O)N[C@@H](CO[C@H]1O[C@H](CO)[C@@H](O)[C@@H](O)[C@@H]1O)C(=O)N[C@H](CCC(=O)O)C(=O)NC (stereo in doubt; 5c) | 0.68 | 4.2 | > 1000 | –
CCCCCCCCCCCCCCC(CCCCCCCCCCCCCC)C(=O)N[C@H](COC1OC(C)C(O)C(O)C1O)C(=O)NC(CCC(=O)O)C(=O)OC (stereo partly specified) | 1.6 | 2.4 | > 500 | –
CCCCCCCCCCCCCCC(CCCCCCCCCCCCCC)C(=O)N[C@@H](CO[C@H]1O[C@H](CO)[C@@H](O)[C@@H](O)[C@@H]1O)C(=O)N[C@H](CCC(=O)O)C(=O)NC (stereo in doubt; 5d) | 0.38 | 4.4 | > 1000 | –
CCCCCCCCCCCCCCC(CCCCCCCCCCCCCC)C(=O)N[C@@H](CO[C@H]1O[C@@H](C)[C@@H](O)[C@H](O)[C@@H]1O)C(=O)N[C@H](CCC(=O)O)C(=O)NC | 0.3 | 0.8 | > 100 | –
